Columns and labels:
3Y1 cell line = assay: Concentration to inhibit growth of normal rat fibroblast cells (3Y1-B cells) after 72 h exposure; type: functional, cell-based; conditions: 3Y1, 72 h
Procedure, shortened: (§1)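 Cells precultured 24 h in DMEM with 10% fetal calf serum, then exposed to drug for 72 h. Viability read by MTT assay. IC50 taken as concentration giving 50% growth inhibition relative to control cultures.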

[1] = Concentration to inhibit growth of normal rat K-ras-transformed cells (KNRK 5.2 cells) after 72 hr exposure; type: functional; procedure, shortened: as §1
NRK = assay: Concentration to inhibit growth of normal rat kidney epithelial cells (NRK cells) after 72 hr exposure; type: functional, cell-based; procedure, shortened: as §1
[2] = Concentration to inhibit growth of v-src-transformed cells (SR-3Y1 cells) after 72 h exposure; type: functional; conditions: Rattus norvegicus, SR3Y1, 72 h; procedure, shortened: as §1
[3] = biological target: Proto-oncogene tyrosine-protein kinase Src (Rattus norvegicus, UniProt Q9WUD9); assay: Inhibition of v-Src tyrosine kinase autophosphorylation in SR3Y1 cells after 15 hr exposure; type: cell-based
Procedure, shortened: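 SR-3Y1 cells exposed to drug 15 h, lysed on ice 20 min in Tris pH 7.5 RIPA-type buffer with protease inhibitors and 1 mM vanadate. Equal-protein lysates run on SDS-PAGE, blotted with anti-phosphotyrosine antibody, HRP secondary, ECL detection. IC50 = concentration halving tyrosine phosphorylation.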

[4] = Percent depletion of Raf-1 protein expression after 40h exposure at 0.2 uM in KNRK5.2 cells; type: functional, cell-based; conditions: Rattus norvegicus
Procedure, shortened: (§2)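 KNRK5.2 cells exposed to 0.2 µM drug for 40 h, then lysed. Equal-protein lysates Western blotted in duplicate for Raf-1 (rabbit polyclonal), phospho-MAPK (phosphospecific antibody) and total Erk2 (monoclonal). Read-out is % inhibition of phospho-Erk2 formation or % Raf-1 depletion.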

[5] = Inhibition of K-ras-induced MAPK phosphorylation in KNRK5.2 cells after 40h exposure at 0.2 uM; type: functional; conditions: Rattus norvegicus; procedure, shortened: as §2
Mus musculus [6] = assay: In vivo antitumor activity against BALB mice transplanted with human tumor (MX-1) using Xenograft Model at a dose of 100 mg/kg by administering intravenously for 5 days and mortality is calculated; type: functional; conditions: route intravenous
Procedure, shortened: (§3)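 Adult BALB/c nu/nu mice (n = 5) inoculated sc in the flank with human tumor cells: MX-1 on day -14, A431 on day -18. Drug dissolved in cremophor EL/N,N-dimethylacetamide/physiological saline (7.5:5:87.5) and given iv once daily on days 0-4. Animals monitored for lethal toxicity and body weight loss.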

Mus musculus [7] = assay: In vivo antitumor activity against BALB mice transplanted with human tumor (MX-1) using Xenograft Model at a dose of 100 mg/kg by administering intravenously for 5 days and T/C value is calculated on 14th day; type: functional; conditions: route intravenous
Mus musculus [8] = assay: In vivo antitumor activity against BALB mice transplanted with human tumor (MX-1) Xenograft Model at a dose of 25 mg/kg by administering intravenously for 5 days and Mortality is calculated; type: functional; conditions: route intravenous; procedure, shortened: as §3
Mus musculus [9] = assay: In vivo antitumor activity against BALB mice transplanted with human tumor (MX-1) Xenograft Model at a dose of 50 mg/kg by administering intravenously for 5 days and Mortality is calculated; type: functional; conditions: route intravenous; procedure, shortened: as §3
Mus musculus [10] = species on record: Mus musculus; assay: Dose required to produce lethal toxicity was determined; type: organism-based; conditions: in vivo; procedure, shortened: as §3
Mus musculus [11] = assay: In vivo antitumor activity against BALB mice transplanted with human tumor (A431) Xenograft Model at a dose of 50 mg/kg by administering intravenously for 5 days and Mortality is calculated; type: functional; conditions: route intravenous; procedure, shortened: as §3
Mus musculus [12] = assay: In vivo antitumor activity against BALB mice transplanted with human tumor (A431) Xenograft Model at a dose of 25 mg/kg by administering intravenously for 5 days and T/C value was calculated on 7th day; type: functional; conditions: dose 50 mg/kg; route intravenous; in the assay text read “50 mg/kg” for “25 mg/kg”
Procedure, shortened: (§4)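 Adult BALB/c nu/nu mice (n = 5), tumor cells inoculated sc in the flank (MX-1 day -14, A431 day -18). Drug in cremophor EL/N,N-dimethylacetamide/saline (7.5:5:87.5), given iv daily days 0-4. Tumor volume = length × width²/2. T/C = mean V/V0 of treated over control. Mann–Whitney U test.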

Mus musculus [13] = assay: In vivo antitumor activity against BALB mice transplanted with human tumor (MX-1) using Xenograft Model at a dose of 50 mg/kg by administering intravenously for 5 days and T/C value was calculated on 11th day; type: functional; conditions: route intravenous; procedure, shortened: as §4
Mus musculus [14] = assay: In vivo antitumor activity against BALB mice transplanted with human tumor (MX1) Xenograft Model at a dose of 25 mg/kg by administering intravenously for 5 days and T/C value was calculated on 11th day; type: functional; conditions: route intravenous; procedure, shortened: as §4

IC50 [3] [nM]	Structure (SMILES)	IC50 (3Y1 cell line) [nM]	IC50 [1] [nM]	IC50 (NRK) [nM]	IC50 [2] [nM]	also measured
	C[C@@H]1C[C@H]2O[C@@H]2\C=C/C=C/C(=N\OCC(=O)N2CCN(C)CC2)Cc2c(Cl)c(O)cc(O)c2C(=O)O1	1000	1500	1200	470	
70	C[C@@H]1C[C@H]2O[C@@H]2\C=C/C=C/C(=N\OCC(=O)N2CCCC2)Cc2c(Cl)c(O)cc(O)c2C(=O)O1	55	39	34	20	
14	C[C@@H]1C[C@H]2O[C@@H]2\C=C/C=C/C(=N\OCC(=O)NC2CCCC2)Cc2c(Cl)c(O)cc(O)c2C(=O)O1	41	45	41	9.8	
> 1000	C[C@@H]1C[C@H]2O[C@@H]2\C=C/C=C/C(=N\OCC(=O)NCCO)Cc2c(Cl)c(O)cc(O)c2C(=O)O1	2800	2200	> 3000	1500	
390	COc1ccc(NC(=O)CO\N=C2/C=C/C=C\[C@H]3O[C@@H]3C[C@@H](C)OC(=O)c3c(O)cc(O)c(Cl)c3C2)cc1	100	81	260	58	
	C[C@@H]1C[C@H]2O[C@@H]2\C=C/C=C/C(=N\OCC(=O)N2CCC(O)CC2)Cc2c(Cl)c(O)cc(O)c2C(=O)O1	> 3000	> 3000	> 3000	> 3000	
< 10	CCN(CC)c1ccc(NC(=O)CO\N=C2/C=C/C=C\[C@H]3O[C@@H]3C[C@@H](C)OC(=O)c3c(O)cc(O)c(Cl)c3C2)cc1	490	240	520	100	
> 1000	CCN(CC)CCNC(=O)CO\N=C1/C=C/C=C\[C@H]2O[C@@H]2C[C@@H](C)OC(=O)c2c(O)cc(O)c(Cl)c2C1	> 3000	> 3000	> 3000	2300	
> 1000	C[C@@H]1C[C@H]2O[C@@H]2\C=C/C=C/C(=N\OCC(=O)NCc2cccnc2)Cc2c(Cl)c(O)cc(O)c2C(=O)O1	670	480	510	290	
140	C[C@@H]1C[C@H]2O[C@@H]2\C=C/C=C/C(=N\OCC(=O)N2CCOCC2)Cc2c(Cl)c(O)cc(O)c2C(=O)O1	310	340	340	130	
> 1000	CCOCCNC(=O)CO\N=C1/C=C/C=C\[C@H]2O[C@@H]2C[C@@H](C)OC(=O)c2c(O)cc(O)c(Cl)c2C1	390	230	260	93	
43	C[C@@H]1C[C@H]2O[C@@H]2\C=C/C=C/C(=N\OCC(=O)Nc2ccccc2)Cc2c(Cl)c(O)cc(O)c2C(=O)O1	620	290	320	120	
210	C[C@@H]1C[C@H]2O[C@@H]2\C=C/C=C/C(=N\OCC(=O)NC2CCCCC2)Cc2c(Cl)c(O)cc(O)c2C(=O)O1	67	73	190	5.7	
> 1000	C[C@@H]1C[C@H]2O[C@@H]2\C=C/C=C/C(=N\OCC(=O)NCCc2cccn2C)Cc2c(Cl)c(O)cc(O)c2C(=O)O1	600	380	1200	84	
> 1000	C[C@@H]1C[C@H]2O[C@@H]2\C=C/C=C/C(=N\OCC(=O)N(CCO)CCO)Cc2c(Cl)c(O)cc(O)c2C(=O)O1	> 3000	2900	> 3000	1100	
17	C[C@@H]1C[C@H]2O[C@@H]2\C=C/C=C/C(=N\OCC(=O)NCC2CCCCC2)Cc2c(Cl)c(O)cc(O)c2C(=O)O1	180	140	210	20	
54	C[C@@H]1C[C@H]2O[C@@H]2\C=C/C=C/C(=N\OCC(=O)Nc2cccnc2)Cc2c(Cl)c(O)cc(O)c2C(=O)O1	200	120	240	51	
	C[C@@H]1C[C@H]2O[C@@H]2\C=C/C=C/C(=N\OCC(=O)N2CCC(N3CCCCC3)CC2)Cc2c(Cl)c(O)cc(O)c2C(=O)O1	> 3000	> 3000	3000	> 3000	
360	COC(=O)CNC(=O)CO\N=C1/C=C/C=C\[C@H]2O[C@@H]2C[C@@H](C)OC(=O)c2c(O)cc(O)c(Cl)c2C1	790	570	700	240	
	C[C@@H]1C[C@H]2O[C@@H]2\C=C/C=C/C(=N\OCC(=O)N2CCC(C(N)=O)CC2)Cc2c(Cl)c(O)cc(O)c2C(=O)O1	> 3000	> 3000	> 3000	> 3000	
67	C[C@@H]1C[C@H]2O[C@@H]2\C=C/C=C/C(=N\OCC(=O)N2CCCCCC2)Cc2c(Cl)c(O)cc(O)c2C(=O)O1	< 4.1	6.4	7.3	< 4.1	

Structure (SMILES)	IC50 [3] [nM]	IC50 (3Y1 cell line) [nM]	IC50 [1] [nM]	IC50 (NRK) [nM]	IC50 [2] [nM]	also measured
C[C@@H]1C[C@H]2O[C@@H]2/C=C\C=C\C(=O)Cc2c(Cl)c(O)cc(O)c2C(=O)O1 [RADICICOL]	180	700	110	290	59	
C[C@@H]1C[C@H]2O[C@@H]2\C=C/C=C/C(=N\O)Cc2c(Cl)c(O)cc(O)c2C(=O)O1	56	90	39	80	26	Depletion [4]: 29%; inhibition at 0.2 µM [5]: 81%; Mortality (Mus musculus [6]): 0; T/C min (Mus musculus [7]): 0.49
C[C@@H]1C[C@H]2O[C@@H]2\C=C/C=C/C(=N\OCC(=O)N2CCCCC2)Cc2c(Cl)c(O)cc(O)c2C(=O)O1	25	8.3	14	18	6.1	Depletion [4]: 74%; inhibition at 0.2 µM [5]: 95%; Mortality (Mus musculus [8]): 0; Mortality (Mus musculus [9]): 0; Lethal toxicity (Mus musculus [10]): 100 mg/kg; Mortality (Mus musculus [11]): 0; T/C min (Mus musculus [12]): 0.44; T/C min (Mus musculus [13]): 0.17; T/C min (Mus musculus [14]): 0.54

Source: ChEMBL document CHEMBL1145797, “Synthesis and antitumor activity of novel O-carbamoylmethyloxime derivatives of radicicol” (J Med Chem, 2003)
